Screening results deposited in PubChem by several laboratories.
CSN inh: CSN deneddylation inhibition | Q92905 | Purified CSN, SCF-Nedd8-OG deneddylation, fluorescence polarization | inhibition, % at 12.5 µM | 0.38% of 360,000 active | AID 651999;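 active = pattern-corrected inhibition above about 35%, with an unprinted fluorescence ratio check between 0.5 and 1.5, limit read from the data, passing the limit was not always enough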
Target sequence (Q92905 whole entry, looked up, one chain of several): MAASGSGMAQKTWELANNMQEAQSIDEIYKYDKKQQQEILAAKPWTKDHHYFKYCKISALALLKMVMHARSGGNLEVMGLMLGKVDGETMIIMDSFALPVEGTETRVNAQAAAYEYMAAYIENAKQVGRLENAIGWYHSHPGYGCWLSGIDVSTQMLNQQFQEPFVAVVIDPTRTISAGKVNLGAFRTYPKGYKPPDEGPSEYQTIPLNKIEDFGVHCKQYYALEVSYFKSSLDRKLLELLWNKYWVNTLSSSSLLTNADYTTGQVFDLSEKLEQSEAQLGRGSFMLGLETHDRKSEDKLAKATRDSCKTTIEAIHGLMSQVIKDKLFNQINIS
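Assay system: purified human Csn5 enzyme expressed in HEK293T cells; Input: 0.24 nM Csn5 enzyme, final concentration; Reagent: 10 nM SCFSkp2-Nedd8OG; Compound dosing: 12.5 µM single point; Times: reaction 90 min, room temperature; Technique: fluorescence polarization readout.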
TPT1 inh: blocks Candida albicans tRNA 2'-phosphotransferase; inhibition, % at 5 µM; 0.81% of 300,000 active; recombinant caTPT1, FP RNA substrate dephosphorylation; AID 1962;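 active = inhibition above the mean of all tested compounds plus 3 SD, set per screening campaign, cut at about 24% in these data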
SENP1 inh: inhibitors of human SENP1 SUMO protease catalytic domain | Q9P0U3 | recombinant SENP1 catalytic domain, CyPet-SUMO1-YPet FRET cleavage | inhibition, % at 10 µM | 0.21% of 360,000 active | AID 624204;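 active = inhibition at least 30% at 10 µM, raw YFP signal under a set limit, fluorescence ratio 0.5 to 1.5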
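Test system: recombinant human SENP1 catalytic domain, His6-tagged / Medium: pH 8 Tris buffer with EDTA, NaCl, BME, BSA, NP40, catalase / Also added: SUMO1 FRET substrate flanked by Cypet and Ypet, 25 nM / Times: 50 min reaction at room temperature / Signal: FRET, CFP and YFP emission / Control set: no-enzyme low control and enzyme-plus-DMSO high control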
HNF4A DNA FP: change in binding of human HNF4 alpha to DNA; P41235; HNF4a-FITC DNA binding, fluorescence polarization, 1 h; activity change, % at 10 µM; 0.3% of 360,000 active; AID 1224865; in the data active = activity change above about 30%, passing the limit was not always enough
Rpn11 block: Rpn11 (human) deubiquitinase inhibition; human 26S proteasome, Ub4-pepOG fluorescence polarization; 20S core pre-blocked with epoxomicin; inhibition, % at 20 µM; 0.59% of 360,000 active;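 active = inhibition at 20 µM, scaled to each plate's controls, above about 33%, limit read from the data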
Target sequence (O00487 whole entry, looked up): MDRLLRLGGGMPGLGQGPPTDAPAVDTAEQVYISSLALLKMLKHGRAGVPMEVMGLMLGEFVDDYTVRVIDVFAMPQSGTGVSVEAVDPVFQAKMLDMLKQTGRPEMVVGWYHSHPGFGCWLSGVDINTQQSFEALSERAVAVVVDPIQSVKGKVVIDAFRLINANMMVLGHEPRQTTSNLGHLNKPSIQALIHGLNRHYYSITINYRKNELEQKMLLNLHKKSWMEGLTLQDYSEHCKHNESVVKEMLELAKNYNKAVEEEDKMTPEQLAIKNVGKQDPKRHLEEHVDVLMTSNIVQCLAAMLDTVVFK
ATG4B inhibitor: blocks human ATG4B protease cleavage of LC3 substrate; inhibition, % at 8.33 µM; ATG4B cleavage of LC3-PLA2, NBD-HPC fluorescence, 1 h; 0.51% of 340,000 active; AID 504462; Q9Y4P1; in the data active = inhibition above about 40%
HNF4a DNA conf: change in binding of human HNF4 alpha to DNA, retest | shares compounds with HNF4A DNA FP | HNF4A-FITC DNA binding, fluorescence polarization, 1 h | activity change, % at 12.5 µM | 99% of 210 active | AID 1224897; call rule not given here
A number is an active result. This is a sample that favours compounds with a hit; in the whole collection about 2% have one here.

Results for COCCN(C)Cc1nc(C(c2ccccc2)c2ccccc2)no1 ?
CSN inh: inactive; TPT1 inh: inactive; SENP1 inh: inactive; HNF4A DNA FP: inactive; Rpn11 block: inactive; ATG4B inhibitor: inactive

How did Cc1ccc(OCC(=O)N2N=C(C(F)(F)F)CC2(O)C(C)(C)C)cc1C (stereo not given) do in these assays?
CSN inh: inactive; TPT1 inh: inactive; SENP1 inh: inactive; HNF4A DNA FP: inactive; Rpn11 block: inactive; ATG4B inhibitor: inactive

How did Cc1cccc(-c2c3c(=O)n(C)c(=O)n(C)c3c3nnc4ccccc4n23)c1 do in these assays?
CSN inh: inactive; SENP1 inh: inactive; HNF4A DNA FP: 50; ATG4B inhibitor: inactive; HNF4a DNA conf: 32

Results for Cc1ccc(Nc2nc(Cl)c(C=O)s2)cc1Cl ?
CSN inh: inactive; TPT1 inh: inactive; SENP1 inh: inactive; HNF4A DNA FP: 44; ATG4B inhibitor: inactive; HNF4a DNA conf: 44

Results for Cc1ccc(C2=NC(=O)/C(=C/c3cc(O)c(O)c(Br)c3)S2)cc1 ?
CSN inh: inactive; SENP1 inh: inactive; HNF4A DNA FP: inactive; Rpn11 block: inactive; ATG4B inhibitor: inactive

Results for Cc1cccc(C)c1NC(=O)C1(C)CCC(=O)N1CCc1c[nH]c2ccccc12 (stereo not given) ?
CSN inh: inactive; SENP1 inh: inactive; HNF4A DNA FP: inactive; Rpn11 block: inactive

What do the screens show for `CCC(C)Nc1nc2c(C)cccn2c(=O)c1C=Nc1ccc(OC)cc1` (stereo not given)?
CSN inh: inactive; TPT1 inh: inactive; SENP1 inh: inactive; HNF4A DNA FP: inactive; Rpn11 block: inactive; ATG4B inhibitor: inactive

What do the screens show for `CCCCNc1c(-c2cc3ccccc3o2)nc2nc(C)cc(C)n12`?
CSN inh: inactive; SENP1 inh: inactive; HNF4A DNA FP: 45; HNF4a DNA conf: 37

Results for Cc1cccc(NC(=O)c2sc3nc(-c4ccc(F)cc4)cn3c2C)n1 ?
CSN inh: 36; TPT1 inh: inactive; SENP1 inh: inactive; HNF4A DNA FP: 37; ATG4B inhibitor: inactive; HNF4a DNA conf: 38

Results for CS(=O)(=O)N1CC2CCCN2c2ccc(C(F)(F)F)cc21 (stereo not given) ?
CSN inh: inactive; TPT1 inh: inactive; SENP1 inh: inactive; HNF4A DNA FP: inactive; Rpn11 block: inactive; ATG4B inhibitor: inactive

What do the screens show for `COc1cc(/C=C2\C(=N)N3N=CSC3=NC2=O)cc(Br)c1OC(=O)c1ccco1`?
CSN inh: inactive; TPT1 inh: inactive; SENP1 inh: inactive; HNF4A DNA FP: 39; Rpn11 block: inactive; ATG4B inhibitor: inactive; HNF4a DNA conf: 79

What do the screens show for `COc1ccc2c(c1)C1=NN(/C(C)=C\C(C)=O)C(c3ccccc3)C1CC2` (stereo not given)?
CSN inh: inactive; TPT1 inh: inactive; SENP1 inh: inactive; HNF4A DNA FP: 40; Rpn11 block: inactive; ATG4B inhibitor: inactive; HNF4a DNA conf: 53

What do the screens show for `CCN1/C(=N\N)c2cccc3cccc1c23`?
CSN inh: 51; TPT1 inh: inactive; SENP1 inh: inactive; HNF4A DNA FP: 57; ATG4B inhibitor: inactive; HNF4a DNA conf: 72

What do the screens show for `N#Cc1ccsc1NC(=O)c1ccc2ncsc2c1`?
CSN inh: 59; SENP1 inh: inactive; HNF4A DNA FP: 69; HNF4a DNA conf: 77

What do the screens show for `CS(=O)(=O)Nc1ccc(C(=O)Nc2ccccc2Cl)cc1`?
CSN inh: inactive; TPT1 inh: inactive; SENP1 inh: inactive; HNF4A DNA FP: inactive; Rpn11 block: inactive; ATG4B inhibitor: inactive

Results for N#CC1=C(N)N(c2ccc(F)cc2)C2=C(C1c1ccc(O)cc1)S(=O)(=O)CC2 (stereo not given) ?
CSN inh: 43; SENP1 inh: inactive; HNF4A DNA FP: 55; ATG4B inhibitor: inactive; HNF4a DNA conf: 52

What do the screens show for `CC1CCN(c2ccc3c(c2)S(=O)(=O)c2cccc(C(=O)NC4CC4)c2C3=O)CC1`?
CSN inh: inactive; SENP1 inh: inactive; HNF4A DNA FP: 43; Rpn11 block: inactive; ATG4B inhibitor: inactive; HNF4a DNA conf: 36

Results for COc1ccc(/C=C2/SC(=S)N(CCCC(=O)Nc3ccccc3C(=O)O)C2=O)cc1 ?
CSN inh: inactive; TPT1 inh: inactive; SENP1 inh: inactive; HNF4A DNA FP: inactive; Rpn11 block: inactive; ATG4B inhibitor: inactive

Results for CC1CCN(c2ccc3c(c2)S(=O)(=O)c2cccc(C(=O)NC[C@@H]4CCCO4)c2C3=O)CC1 ?
CSN inh: inactive; SENP1 inh: inactive; HNF4A DNA FP: 54; ATG4B inhibitor: inactive; HNF4a DNA conf: 62

How did Cn1c(=O)c(=O)n(C)c2cc(S(=O)(=O)N3CCc4ccccc43)ccc21 do in these assays?
CSN inh: inactive; TPT1 inh: inactive; SENP1 inh: inactive; HNF4A DNA FP: 43; Rpn11 block: inactive; ATG4B inhibitor: inactive; HNF4a DNA conf: 47

How did CCOC(=O)c1c(C)c(C)n2c1NC(=O)C2 do in these assays?
CSN inh: inactive; SENP1 inh: inactive; HNF4A DNA FP: 57; HNF4a DNA conf: 65

How did COc1ccc2cc(C(c3nnnn3CCc3ccccc3)N3CCC(O)CC3)c(=O)[nH]c2c1 (stereo not given) do in these assays?
CSN inh: inactive; TPT1 inh: inactive; SENP1 inh: inactive; HNF4A DNA FP: 55; ATG4B inhibitor: inactive; HNF4a DNA conf: 51

What do the screens show for `Cc1ccc(Cn2cnc3c(cnn3C(C)(C)C)c2=O)cc1`?
CSN inh: inactive; TPT1 inh: inactive; SENP1 inh: inactive; HNF4A DNA FP: inactive; Rpn11 block: inactive; ATG4B inhibitor: inactive

What do the screens show for `Cc1oc(C)c2c(=O)ccc3c(c12)OC(N)=C(C#N)C3c1ccccc1` (stereo not given)?
CSN inh: inactive; TPT1 inh: inactive; SENP1 inh: inactive; HNF4A DNA FP: inactive; ATG4B inhibitor: inactive

How did C#CCOCCOCCOCCNc1nc(N2CCN(C(=O)C([C@@H](C)O)n3cc([C@@H](N)CCCCN)nn3)CC2)nc(N2CCN(C(=O)[C@H](CCCCN)n3cc([C@@H](N)[C@H](C)CC)nn3)CC2)n1 (stereo not given in full) do in these assays?
CSN inh: 85; SENP1 inh: inactive; HNF4A DNA FP: 76; Rpn11 block: inactive; HNF4a DNA conf: 94

How did Cc1ccc2c(c1)C(c1ccncc1)=NNC(c1ccccc1)=N2 do in these assays?
CSN inh: inactive; TPT1 inh: inactive; SENP1 inh: inactive; HNF4A DNA FP: inactive; Rpn11 block: inactive; ATG4B inhibitor: inactive

How did O=Cc1ccc(C(=O)OCC(=O)NC(=O)Nc2ccccc2F)cc1 do in these assays?
CSN inh: inactive; SENP1 inh: inactive; HNF4A DNA FP: inactive; Rpn11 block: inactive; ATG4B inhibitor: inactive
